Data from ChEMBL document CHEMBL1135606, “Synthesis, stability, and antimalarial activity of new hydrolytically stable and water-soluble (+)-deoxoartelinic acid” (J Med Chem, 2002).
In brackets after ≈: the same amount, converted by molar mass.

Assays:
[1] = Half life was reported; type: ADME
Procedure, shortened: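 Simulated stomach acid stability: compound at 1 mg/mL in 0.01 N HCl, pH 2.0, sealed, 37 °C. Acetal-type compounds sampled at 0–1400 min; non-acetal-type at 2–14 days. Remaining drug quantified by reverse-phase C-18 HPLC (ammonium acetate/acetonitrile, internal standard). Half-life from pseudo-first-order disappearance.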

Plasmodium falciparum [2] = assay: In vitro antimalarial activity against chloroquine-resistant Plasmodium falciparum K1; type: functional; settings: read-out: ED50 (the source's name)
Procedure, shortened: (§1)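 Asexual P. falciparum (3D7 or K1) in A+ erythrocytes, RPMI 1640, 5% hematocrit, 37 °C, 5% CO2. Synchronized ring stages at 1% parasitemia. Triplicate 3-fold dilutions from a final top concentration of 30 µg/mL. 24 h incubation, then [3H]-hypoxanthine (0.1 µCi/well) for a further 24 h. Incorporation read by scintillation counting; ED50 from curve fitting.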

Mus musculus [3] = assay: In vivo antimalarial activity against Plasmodium chabaudi in mice (Mus musculus) and its survival rate reported; type: functional
Plasmodium falciparum [4] = assay: In vitro antimalarial activity against chloroquine-sensitive Plasmodium falciparum 3D7; type: functional; settings: read-out: ED50 (the source's name); procedure, shortened: as §1
Mus musculus [5] = assay: In vivo antimalarial activity against Plasmodium chabaudi in mice (Mus musculus) and its survival was reported; type: functional
Mus musculus [6] = assay: Percent of infected erythrocytes in Blood schizonticidal activity against Plasmodium chabaudi in mice at a concentration of 10 mg/kg/day on day 2; type: functional
Mus musculus [7] = assay: Percent of infected erythrocytes in Blood schizonticidal activity against Plasmodium chabaudi in mice at a concentration of 10 mg/kg/day on day 3; type: functional
Mus musculus [8] = assay: Percent of infected erythrocytes in Blood schizonticidal activity against Plasmodium chabaudi in mice at a concentration of 10 mg/kg/day on day 1; type: functional
Procedure, shortened: (§2)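 Female BALB/c mice (18–20 g, SPF), groups of five, infected iv on day 1 with 1 × 10^7 P. chabaudi ANKA-infected erythrocytes. Dosing ip began 2 h post-inoculation, once daily for 4 days, at 10 mg/kg/day in 10% DMSO/PBS. On day 5, Giemsa-stained smears; ≥1000 red cells counted; % infected erythrocytes per mouse, compared with controls.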

Mus musculus [9] = assay: Percent of infected erythrocytes in Blood schizonticidal activity against Plasmodium chabaudi in mice at a concentration of 10 mg/kg/day on day 4; type: functional; procedure, shortened: as §2
Mus musculus [10] = assay: Percent of infected erythrocytes in Blood schizonticidal activity against Plasmodium chabaudi in mice at a concentration of 10 mg/kg/day on day 5; type: functional; procedure, shortened: as §2

Row | Compound | half-life [1] | EC50 (Plasmodium falciparum [2]) | Survival rate (Mus musculus [3]) | EC50 (Plasmodium falciparum [4]) | Survival (Mus musculus [5]) | Infected erythrocytes (Mus musculus [6]) | Infected erythrocytes (Mus musculus [7]) | Infected erythrocytes (Mus musculus [8]) | Infected erythrocytes (Mus musculus [9]) | Infected erythrocytes (Mus musculus [10])
1 | CCCC[C@H]1O[C@@H]2O[C@]3(C)CC[C@H]4[C@H](C)CC[C@@H]([C@H]1C)[C@@]24OO3 | 187 h | – | – | – | – | – | – | – | – | –
2 | CCO[C@H]1O[C@@H]2O[C@@]3(C)CC[C@H]4[C@H](C)CC[C@@H]([C@H]1C)[C@@]24OO3 [ARTEMOTIL] | 11 h | 0.9 ng/mL (≈ 2.88 nM) | 60% | 0.2 ng/mL (≈ 0.64 nM) | 3 | – | – | – | – | –
3 | C[C@@H]1CC[C@H]2[C@@H](C)C(=O)O[C@@H]3O[C@@]4(C)CC[C@@H]1[C@]32OO4 [ARTEMISININ] | – | 0.7 ng/mL (≈ 2.48 nM) | – | 2.9 ng/mL (≈ 10.3 nM) | – | – | – | – | – | –
4 | CCN(CC)CCCC(C)Nc1ccnc2cc(Cl)ccc12 (stereo not drawn) [CHLOROQUINE] | – | 220 ng/mL (≈ 688 nM) | 0% | 8 ng/mL (≈ 25 nM) | 0 | 71.3% | 62.1% | 65% | 82.4% | 81.3%
5 | C[C@H]1[C@@H](CCc2ccc(C(=O)O)cc2)O[C@@H]2O[C@]3(C)CC[C@H]4[C@H](C)CC[C@@H]1[C@@]24OO3 | 259 h | 0.6 ng/mL (≈ 1.44 nM) | 100% | 1.1 ng/mL (≈ 2.64 nM) | 5 | 0.5% | 2.9% | 0.5% | 0.5% | 0.3%
6 | C[C@H]1[C@H](OC(=O)CCC(=O)O)O[C@@H]2O[C@@]3(C)CC[C@H]4[C@H](C)CC[C@@H]1[C@@]24OO3 [ARTESUNATE] | – | 0.6 ng/mL (≈ 1.56 nM) | – | 0.2 ng/mL (≈ 0.52 nM) | – | – | – | – | – | –
7 | C[C@@H]1[C@H](OCc2ccc(C(=O)O)cc2)O[C@@H]2O[C@@]3(C)CC[C@@H]4[C@@H](C)CC[C@@H]1[C@]24OO3 [ARTELINIC ACID] | 13.1 h | 1.4 ng/mL (≈ 3.35 nM) | – | 4 ng/mL (≈ 9.56 nM) | – | – | – | – | – | –
8 | C[C@@H]1CC[C@H]2[C@@H](C)CO[C@@H]3O[C@]4(C)CC[C@@H]1[C@]32OO4 [DEOXOARTEMISININ] | 245 h | – | – | – | – | – | – | – | – | –
